Experimental data from ChEMBL document CHEMBL4765343, “Design and synthesis of novel SCM-198 analogs as cardioprotective agents: Structure-activity relationship studies and biological evaluations” (Eur J Med Chem, 2020).
pEC50: −log10 of the molar value. Calls of active or inactive are those of the source. The rule behind the calls is not given here.

Experiments:
H9c2 [1] = assay: Antioxidant activity in rat H9c2 cells assessed as protection against H2O2-induced hypoxic injury by measuring cell viability at 10 uM preincubated for 4 hrs followed by H2O2 stimulation for 1 hr by MTT assay relative to control; format: functional
Method in brief: (§1)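 H9c2 cells at 1 × 10^5 cells/mL, 100 μL per well in triplicate, left 18 h. Compound diluted in DMSO; DMSO alone as negative control. 4 h pretreatment, then 400 nM H2O2 for 1 h. Medium removed and MTT added for 2-4 h, formazan dissolved in DMSO, absorbance at 570 nm. Medium-only wells gave the blank.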

H9c2 [2] = assay: Antioxidant activity in rat H9c2 cells assessed as protection against H2O2-induced hypoxic injury by measuring cell viability at 1 uM preincubated for 4 hrs followed by H2O2 stimulation for 1 hr by MTT assay relative to control; format: functional; method in brief: as §1
H9c2 [3] = assay: Antioxidant activity in rat H9c2 cells assessed as protection against H2O2-induced hypoxic injury by measuring cell viability at ED50 concentration preincubated for 4 hrs followed by H2O2 stimulation for 1 hr by MTT assay relative to control; format: functional; conditions: time 5 hrs
Method in brief: (§2)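 ED50 taken from log dose against % viability. Viability also reported at the EC50 concentration. Means ± SEM from three independent experiments.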

H9c2 [4] = assay: Antioxidant activity in rat H9c2 cells assessed as protection against H2O2-induced hypoxic injury by measuring cell viability preincubated for 4 hrs followed by H2O2 stimulation for 1 hr by MTT assay relative to control; format: functional; conditions: time 5 hrs, read-out: ED50 (the source's name); method in brief: as §2
H9c2 [5] = assay: Antiapoptotic activity in rat H9c2 cells assessed as restoration of H2O2-induced bcl-2 downregulation at 10 uM preincubated for 4 hrs followed by H2O2 stimulation for 1 hr by Western blotting analysis; format: functional, cell-based; conditions: time 5.0 hrs
Method in brief: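 Serum-starved (12 h) H9c2 cells were pretreated 4 h, then exposed to 500 nM H2O2 in DMEM for 1 h. Lysis on ice with protease/phosphatase inhibitors, then 13,000 g at 4 °C for 15 min. 20 μg protein run on 8-12% SDS-PAGE and blotted to PVDF. Probed overnight at 4 °C for caspase-3, pro-caspase-3, Bcl-2 and GAPDH, with chemiluminescent detection.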

H9c2 [6] = assay: Cytoprotective activity against H2O2-induced injury in rat H9c2 cells assessed as reduction in LDH release at 10 uM preincubated for 4 hrs followed by H2O2 stimulation for 1 hr by LDH assay; format: functional, cell-based; conditions: time 5.0 hrs
Method in brief: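 Cells at 5 × 10^4 per well in triplicate, 18 h, then 4 h compound and 1 h H2O2. Model wells had H2O2 without compound; controls had DMSO. 50 μL medium mixed with 2X LDH assay buffer, kept in the dark at 22-25 °C for 10-30 min, read at 490-520 nm. Activity blank-subtracted, normalised to BCA protein of the lysed cells, and expressed relative to model wells.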

In the case of COc1cc(C(=O)OCCCCNC(=N)N)ccc1OC(C)=O, the Activity (H9c2 [1]) was 56.4% and the Activity (H9c2 [2]) was 63.4%.
In the case of COc1cc(/C=C/C(=O)OCCCCNC(=N)N)cc(OC)c1OC, the Activity (H9c2 [1]) was 61.4% and the Activity (H9c2 [2]) was 55.4%.
COc1cc(C(=O)OCCCCN)cc(OC)c1O showed an Activity (H9c2 [1]) of 56.2% and an Activity (H9c2 [2]) of 56.3%.
COc1cc(C(=O)OCCCCNC(=N)N)cc(OC)c1OC gave an Activity (H9c2 [1]) of 53.3% and an Activity (H9c2 [2]) of 54.1%.
With CC(=O)Oc1ccccc1C(=O)OCCCCNC(=N)N the Activity (H9c2 [1]) was 58.3% and the Activity (H9c2 [2]) was 57.8%.
N=C(N)NCCCCOC(=O)C1CCCCC1 showed an Activity (H9c2 [1]) of 58.8% and an Activity (H9c2 [2]) of 52.4%.
Work on N=C(N)NCCCCOC(=O)c1ccc([N+](=O)[O-])cc1 yielded an Activity (H9c2 [1]) of 59.6% and an Activity (H9c2 [2]) of 67.7%.
For COc1cc(C(=O)OCC2CCN(C(=N)N)CC2)cc(OC)c1OC(C)=O, the Activity (H9c2 [1]) was 47% and the Activity (H9c2 [2]) was 42.7%.
In the case of CCN(CC)CCOC(=O)c1cc(OC)c(O)c(OC)c1, the Activity (H9c2 [1]) was 66.8%, the Activity (H9c2 [3]) was 51.7% and the pEC50 (H9c2 [4]) was 6.68. The Activity (H9c2 [2]) was 61.1%.
In the case of CC(=O)Oc1cccc(C(=O)OCCCCNC(=N)N)c1, the Activity (H9c2 [1]) was 62.8% and the Activity (H9c2 [2]) was 59.7%.
Work on COc1cc(C(=O)OCCN2CCOCC2)cc(OC)c1O yielded an Activity (H9c2 [1]) of 50.5% and an Activity (H9c2 [2]) of 52.3%.
With N=C(N)NCCCCOC(=O)c1ccc(C(F)(F)F)cc1 the Activity (H9c2 [1]) was 51.7% and the Activity (H9c2 [2]) was 54.2%.
In the case of N=C(N)NCCCCOC(=O)C12CC3CC(CC(C3)C1)C2, the Activity (H9c2 [1]) was 56.8% and the Activity (H9c2 [2]) was 58.2%.
Work on COc1ccc(C(=O)OCCCCNC(=N)N)cc1 yielded an Activity (H9c2 [1]) of 58.6% and an Activity (H9c2 [2]) of 61.2%.
Work on N=C(N)NCCCCOC(=O)c1ccncc1 yielded an Activity (H9c2 [1]) of 53.2% and an Activity (H9c2 [2]) of 54%.
In the case of COc1cc(C(=O)OCCOCCNC(=N)N)cc(OC)c1O, the Activity (H9c2 [5]) was “inactive”, the Activity (H9c2 [1]) was 69.8% and the Activity (H9c2 [3]) was 58.8%. For the same compound, the pEC50 (H9c2 [4]) was 6.82 and the Activity (H9c2 [2]) was 63.4%.
With COc1cc(C(=O)OCCCCCNC(=N)N)cc(OC)c1O the Activity (H9c2 [1]) was 50.1% and the Activity (H9c2 [2]) was 58.9%.
Compound COc1cc(C(=O)OC(C)CNC(=N)N)cc(OC)c1O (stereo unspecified) has an Activity (H9c2 [1]) of 54.2% and an Activity (H9c2 [2]) of 52.2%.
In the case of CC(=O)Oc1ccc(C(=O)OCCCCNC(=N)N)cc1, the Activity (H9c2 [1]) was 52.7% and the Activity (H9c2 [2]) was 57.8%.
In the case of N=C(N)NCCCCOC(=O)c1ccco1, the Activity (H9c2 [1]) was 53.2% and the Activity (H9c2 [2]) was 51.1%.
N=C(N)NCCCCOC(=O)c1ccc2[nH]ccc2c1 was tested, and the Activity (H9c2 [1]) was 58.9% and the Activity (H9c2 [2]) was 51.8%.
For Cc1cccc(C(=O)OCCCCNC(=N)N)c1, the Activity (H9c2 [6]) was “inactive”, the Activity (H9c2 [1]) was 65.8% and the Activity (H9c2 [3]) was 57.4%. The pEC50 (H9c2 [4]) was 6.81 and the Activity (H9c2 [2]) was 64.4%.
Compound COc1cc(C(=O)OCCNC(=N)N)cc(OC)c1O has an Activity (H9c2 [1]) of 61.9% and an Activity (H9c2 [2]) of 53.6%.
In the case of N=C(N)NCCCCOC(=O)c1c(F)cc(F)cc1F, the Activity (H9c2 [1]) was 60.7% and the Activity (H9c2 [2]) was 69.6%.
COc1cc(C(=O)OCCCCCCNC(=N)N)cc(OC)c1O showed an Activity (H9c2 [1]) of 58.9% and an Activity (H9c2 [2]) of 53.4%.
In the case of COc1cc(C(=O)OCCCNC(=N)N)cc(OC)c1O, the Activity (H9c2 [1]) was 55.2% and the Activity (H9c2 [2]) was 50.1%.
COc1cc(C(=O)OCCCCNC(=N)N)cc(OC)c1OC(C)=O showed an Activity (H9c2 [1]) of 55.2% and an Activity (H9c2 [2]) of 52.3%.
N=C(N)NCCCCO gave an Activity (H9c2 [1]) of 51.4% and an Activity (H9c2 [2]) of 46.8%.
Compound COc1cc(C(=O)OCCN(C)C)cc(OC)c1O has an Activity (H9c2 [1]) of 48.5% and an Activity (H9c2 [2]) of 47.8%.
Work on COc1cc(OC)c(C(=O)OCCCCNC(=N)N)c(OC)c1 yielded an Activity (H9c2 [1]) of 53.4% and an Activity (H9c2 [2]) of 55.2%.
With COc1ccc(C(=O)OCCCCNC(=N)N)c(OC)c1OC the Activity (H9c2 [1]) was 57.8% and the Activity (H9c2 [2]) was 49.2%.
Work on COc1ccc(OC)c(C(=O)OCCCCNC(=N)N)c1 yielded an Activity (H9c2 [1]) of 57.7% and an Activity (H9c2 [2]) of 53.3%.
Work on COc1cc(C(=O)OCC2CCN(C(=N)N)CC2)cc(OC)c1O yielded an Activity (H9c2 [1]) of 61% and an Activity (H9c2 [2]) of 56.2%.
COc1cc(C(=O)OCCCN(C)C)cc(OC)c1O was tested, and the Activity (H9c2 [1]) was 61.7% and the Activity (H9c2 [2]) was 55.2%.
